≈ marks a conversion by molar mass, not a printed value.
How the values were obtained:
Pseudomonas aeruginosa [1] = experiment: Antibacterial activity against Pseudomonas aeruginosa ARC4060 after 24 hrs by broth microdilution method; assay type: functional; settings: ARC4060, 24 h
Method in brief: (§1)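 Broth microdilution per CLSI. Bacterial suspension adjusted to 1×10^6 CFU/mL in cation-adjusted Mueller–Hinton broth and mixed 1:1 with 2-fold serial compound dilutions. Final DMSO 2.5% v/v. Plates incubated at 35 °C with shaking at 140 rpm for 24 h.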

Pseudomonas aeruginosa [2] = experiment: Antibacterial activity against Pseudomonas aeruginosa ARC3611 after 24 hrs by broth microdilution method; assay type: functional; settings: ARC3611, 24 h; method in brief: as §1
Pseudomonas aeruginosa [3] = experiment: Antibacterial activity against Pseudomonas aeruginosa ARC3607 after 24 hrs by broth microdilution method; assay type: functional; settings: ARC3607, 24 h; method in brief: as §1
Pseudomonas aeruginosa [4] = experiment: Antibacterial activity against Pseudomonas aeruginosa PAO1 after 24 hrs by broth microdilution method; assay type: functional; settings: PAO1, 24 h; method in brief: as §1
Acinetobacter baumannii [5] = experiment: Antibacterial activity against Acinetobacter baumannii ARC3485 after 24 hrs by broth microdilution method; assay type: functional; settings: ARC3485, 24 h; method in brief: as §1
Acinetobacter baumannii [6] = experiment: Antibacterial activity against Acinetobacter baumannii ARC3495 after 24 hrs by broth microdilution method; assay type: functional; settings: ARC3495, 24 h; method in brief: as §1
Enterobacter cloacae = experiment: Antibacterial activity against Enterobacter cloacae ARC3528 after 24 hrs by broth microdilution method; assay type: functional; settings: ARC3528, 24 h; method in brief: as §1
Acinetobacter baumannii [7] = experiment: Antibacterial activity against Acinetobacter baumannii ARC3486 after 24 hrs by broth microdilution method; assay type: functional; settings: ARC3486, 24 h; method in brief: as §1
Acinetobacter baumannii [8] = experiment: Antibacterial activity against Acinetobacter baumannii ARC2728 after 24 hrs by broth microdilution method; assay type: functional; settings: ARC2728, 24 h; method in brief: as §1
Acinetobacter baumannii [9] = experiment: Antibacterial activity against Acinetobacter baumannii ARC3657 after 24 hrs by broth microdilution method; assay type: functional; settings: ARC3657, 24 h; method in brief: as §1
Acinetobacter baumannii [10] = experiment: Antibacterial activity against Acinetobacter baumannii ARC3489 after 24 hrs by broth microdilution method; assay type: functional; settings: ARC3489, 24 h; method in brief: as §1
Acinetobacter baumannii [11] = experiment: Antibacterial activity against Acinetobacter baumannii ARC3658 after 24 hrs by broth microdilution method; assay type: functional; settings: ARC3658, 24 h; method in brief: as §1
Pseudomonas aeruginosa [12] = experiment: Antibacterial activity against Pseudomonas aeruginosa ARC3514 after 24 hrs by broth microdilution method; assay type: functional; settings: ARC3514, 24 h
Method in brief: (§2)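 Broth microdilution per CLSI. Bacterial suspension adjusted to 1×10^6 CFU/mL in cation-adjusted Mueller–Hinton broth and mixed 1:1 with 2-fold serial compound dilutions. Plates incubated at 35 °C with shaking at 140 rpm for 24 h.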

Acinetobacter baumannii [13] = experiment: Antibacterial activity against Acinetobacter baumannii ARC2779 after 24 hrs by broth microdilution method; assay type: functional; settings: ARC2779, 24 h; method in brief: as §1
Candida albicans = experiment: Antifungal activity against Candida albicans ATCC 90028 after 24 hrs by broth microdilution method; assay type: functional; settings: ATCC 90028, 24 h
Staphylococcus aureus [14] = experiment: Antibacterial activity against methicillin-resistant Staphylococcus aureus USA100 after 24 hrs by broth microdilution method; assay type: functional; settings: USA100, 24 h
Method in brief: (§3)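 Broth microdilution per CLSI. Bacterial suspensions adjusted to 1×10^6 CFU/mL in cation-adjusted Mueller–Hinton broth, mixed 1:1 with 2-fold serial compound dilutions (final DMSO 2.5% v/v). Incubation 35 °C, 140 rpm, 24 h.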

Acinetobacter baumannii [15] = experiment: Antibacterial activity against Acinetobacter baumannii ARC2782 after 24 hrs by broth microdilution method; assay type: functional; settings: ARC2782, 24 h; method in brief: as §1
DNA gyrase subunit B = DNA gyrase subunit B (Escherichia coli, UniProt P0AES6); experiment: Inhibition of Escherichia coli GyrB (1 to 220 residues) expressed in Escherichia coli BL21(DE3)
[16] = Thermodynamic solubility of the compound at pH 7.4; assay type: physicochemical; settings: buffer, BLD = below limit of detection
Staphylococcus aureus [17] = experiment: Antibacterial activity against methicillin-resistant Staphylococcus aureus FQ-R after 24 hrs by broth microdilution method; assay type: functional; method in brief: as §3
[18] = Protein binding in human plasma; assay type: ADME, cell-free; settings: read-out: PPB (converted)
Pseudomonas aeruginosa [19] = experiment: Antibacterial activity against Pseudomonas aeruginosa ARC3504 after 24 hrs by broth microdilution method; assay type: functional; settings: ARC3504, 24 h; method in brief: as §1
Pseudomonas aeruginosa [20] = experiment: Antibacterial activity against Pseudomonas aeruginosa ARC3505 after 24 hrs by broth microdilution method; assay type: functional; settings: ARC3505, 24 h; method in brief: as §1
Staphylococcus aureus [21] = experiment: Antibacterial activity against Staphylococcus aureus ATCC 29213 after 24 hrs by broth microdilution method; assay type: functional; settings: ATCC 29213, 24 h; method in brief: as §1
Enterococcus faecalis = experiment: Antibacterial activity against Enterococcus faecalis ATCC 29212 after 24 hrs by broth microdilution method; assay type: functional; settings: ATCC 29212, 24 h; method in brief: as §1
Acinetobacter baumannii [22] = experiment: Antibacterial activity against Acinetobacter baumannii ARC3515 after 24 hrs by broth microdilution method; assay type: functional; settings: ARC3515, 24 h; method in brief: as §1
Pseudomonas aeruginosa [23] = experiment: Antibacterial activity against Pseudomonas aeruginosa ARC003 after 24 hrs by broth microdilution method; assay type: functional; settings: ARC003, 24 h; method in brief: as §1
Pseudomonas aeruginosa [24] = experiment: Antibacterial activity against Pseudomonas aeruginosa harboring MexABCDXY deletion mutant after 24 hrs by broth microdilution method; assay type: functional; method in brief: as §3
Pseudomonas aeruginosa [25] = experiment: Antibacterial activity against Pseudomonas aeruginosa ARC3511 after 24 hrs by broth microdilution method; assay type: functional; settings: ARC3511, 24 h; method in brief: as §2
Acinetobacter baumannii [26] = experiment: Antibacterial activity against Acinetobacter baumannii ARC3493 after 24 hrs by broth microdilution method; assay type: functional; settings: ARC3493, 24 h; method in brief: as §1
Pseudomonas aeruginosa [27] = experiment: Antibacterial activity against Pseudomonas aeruginosa ARC3727 after 24 hrs by broth microdilution method; assay type: functional; settings: ARC3727, 24 h; method in brief: as §2
Pseudomonas aeruginosa [28] = experiment: Antibacterial activity against Pseudomonas aeruginosa ARC3729 after 24 hrs by broth microdilution method; assay type: functional; settings: ARC3729, 24 h; method in brief: as §1
Pseudomonas aeruginosa [29] = experiment: Antibacterial activity against Pseudomonas aeruginosa ARC3506 after 24 hrs by broth microdilution method; assay type: functional; settings: ARC3506, 24 h; method in brief: as §1
Escherichia coli = experiment: Antibacterial activity against tolC deficient Escherichia coli after 24 hrs by broth microdilution method; assay type: functional
Method in brief: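 Broth microdilution per CLSI guidelines. Inoculum adjusted to 1×10^6 CFU/mL in cation-adjusted Mueller–Hinton broth, added 1:1 to 2-fold serial compound dilutions; final DMSO 2.5% v/v. Plates incubated 35 °C, 140 rpm, 24 h.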

Acinetobacter baumannii [30] = experiment: Antibacterial activity against Acinetobacter baumannii ARC3492 after 24 hrs by broth microdilution method; assay type: functional; settings: ARC3492, 24 h; method in brief: as §2
Pseudomonas aeruginosa [31] = experiment: Antibacterial activity against Pseudomonas aeruginosa ARC4063 after 24 hrs by broth microdilution method; assay type: functional; settings: ARC4063, 24 h; method in brief: as §2
Pseudomonas aeruginosa [32] = experiment: Antibacterial activity against Pseudomonas aeruginosa ARC3916 after 24 hrs by broth microdilution method; assay type: functional; settings: ARC3916, 24 h; method in brief: as §1
Pseudomonas aeruginosa [33] = experiment: Antibacterial activity against Pseudomonas aeruginosa ARC3606 after 24 hrs by broth microdilution method; assay type: functional; settings: ARC3606, 24 h; method in brief: as §1
Pseudomonas aeruginosa [34] = experiment: Antibacterial activity against Pseudomonas aeruginosa ARC3509 after 24 hrs by broth microdilution method; assay type: functional; settings: ARC3509, 24 h; method in brief: as §1
[35] = target: DNA topoisomerase 4 subunit B (Escherichia coli K-12, UniProt P20083); experiment: Inhibition of Escherichia coli ParE
[36] = Growth inhibition of human A549 cells; assay type: cell-based
Acinetobacter baumannii [37] = experiment: Antibacterial activity against Acinetobacter baumannii ARC2780 after 24 hrs by broth microdilution method; assay type: functional; settings: ARC2780, 24 h; method in brief: as §2
Acinetobacter baumannii [38] = experiment: Antibacterial activity against Acinetobacter baumannii ARC2781 after 24 hrs by broth microdilution method; assay type: functional; settings: ARC2781, 24 h; method in brief: as §2

DNA topoisomerase 4 subunit B, sequence (P20083 whole entry): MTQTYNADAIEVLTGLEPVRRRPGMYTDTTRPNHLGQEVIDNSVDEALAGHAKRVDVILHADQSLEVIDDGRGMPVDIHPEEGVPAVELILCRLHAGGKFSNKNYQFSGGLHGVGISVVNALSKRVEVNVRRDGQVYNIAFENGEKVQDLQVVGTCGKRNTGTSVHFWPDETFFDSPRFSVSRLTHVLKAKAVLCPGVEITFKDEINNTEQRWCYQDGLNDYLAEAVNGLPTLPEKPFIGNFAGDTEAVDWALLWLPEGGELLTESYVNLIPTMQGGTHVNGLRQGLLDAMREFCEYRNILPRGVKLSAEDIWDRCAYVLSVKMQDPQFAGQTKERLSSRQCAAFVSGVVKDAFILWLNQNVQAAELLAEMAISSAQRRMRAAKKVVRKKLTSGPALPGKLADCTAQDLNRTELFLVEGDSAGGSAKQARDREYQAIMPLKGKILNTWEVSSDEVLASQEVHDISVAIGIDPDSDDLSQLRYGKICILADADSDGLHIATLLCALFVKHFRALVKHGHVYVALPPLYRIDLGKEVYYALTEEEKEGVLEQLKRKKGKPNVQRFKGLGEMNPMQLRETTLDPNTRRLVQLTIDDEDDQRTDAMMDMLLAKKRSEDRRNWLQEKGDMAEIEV

For CCNC(=O)Nc1cc(-c2nc(C(F)(F)F)cs2)c(-c2cc3ncccc3nc2N2C3CCC2CN(C)C3)cn1, the MIC (Pseudomonas aeruginosa [1]) was 16 µg/mL (≈ 28.1 µM), the MIC (Pseudomonas aeruginosa [2]) was 8 µg/mL (≈ 14.1 µM) and the MIC (Pseudomonas aeruginosa [3]) was 64 µg/mL (≈ 113 µM). It also gave an MIC (Pseudomonas aeruginosa [4]) of 9.09 µg/mL (≈ 16 µM), an MIC (Acinetobacter baumannii [5]) of 2 µg/mL (≈ 3.52 µM) and an MIC (Acinetobacter baumannii [6]) of 2 µg/mL (≈ 3.52 µM). For the same compound, the MIC (Enterobacter cloacae) was greater than 64 µg/mL, the MIC (Acinetobacter baumannii [7]) was 2 µg/mL (≈ 3.52 µM) and the MIC (Acinetobacter baumannii [8]) was 1 µg/mL (≈ 1.76 µM). It also gave an MIC (Acinetobacter baumannii [9]) of 4 µg/mL (≈ 7.03 µM), an MIC (Acinetobacter baumannii [10]) of 2 µg/mL (≈ 3.52 µM) and an MIC (Acinetobacter baumannii [11]) of 2 µg/mL (≈ 3.52 µM). For the same compound, the MIC (Pseudomonas aeruginosa [12]) was 8 µg/mL (≈ 14.1 µM), the MIC (Acinetobacter baumannii [13]) was 2 µg/mL (≈ 3.52 µM) and the MIC (Candida albicans) was greater than 64 µg/mL. For the same compound, the MIC (Staphylococcus aureus [14]) was less than 0.06 µg/mL, the MIC (Acinetobacter baumannii [15]) was 2 µg/mL (≈ 3.52 µM) and the IC50 (DNA gyrase subunit B) was 0.007 µM. For the same compound, the Therm_solubility [16] was “Bld”, the MIC (Staphylococcus aureus [17]) was less than 0.06 µg/mL and the fraction unbound [18] was 0.03. It also gave an MIC (Pseudomonas aeruginosa [19]) of 32 µg/mL (≈ 56.3 µM), an MIC (Pseudomonas aeruginosa [20]) of 32 µg/mL (≈ 56.3 µM) and an MIC (Staphylococcus aureus [21]) of less than 0.06 µg/mL. It also gave an MIC (Enterococcus faecalis) of less than 0.06 µg/mL, an MIC (Acinetobacter baumannii [22]) of 4 µg/mL (≈ 7.03 µM) and an MIC (Pseudomonas aeruginosa [23]) of 4 µg/mL (≈ 7.03 µM). It also gave an MIC (Pseudomonas aeruginosa [24]) of 0.56 µg/mL (≈ 0.985 µM), an MIC (Pseudomonas aeruginosa [25]) of 8 µg/mL (≈ 14.1 µM) and an MIC (Acinetobacter baumannii [26]) of 2 µg/mL (≈ 3.52 µM). It also gave an MIC (Pseudomonas aeruginosa [27]) of 32 µg/mL (≈ 56.3 µM), an MIC (Pseudomonas aeruginosa [28]) of 8 µg/mL (≈ 14.1 µM) and an MIC (Pseudomonas aeruginosa [29]) of 16 µg/mL (≈ 28.1 µM). The MIC (Escherichia coli) was 0.14 µg/mL (≈ 0.246 µM), the MIC (Acinetobacter baumannii [30]) was 2 µg/mL (≈ 3.52 µM) and the MIC (Pseudomonas aeruginosa [31]) was 16 µg/mL (≈ 28.1 µM). It also gave an MIC (Pseudomonas aeruginosa [32]) of 16 µg/mL (≈ 28.1 µM), an MIC (Pseudomonas aeruginosa [33]) of 32 µg/mL (≈ 56.3 µM) and an MIC (Pseudomonas aeruginosa [34]) of 16 µg/mL (≈ 28.1 µM). It also gave an IC50 [35] of 0.014 µM, a GI50 [36] greater than 25 µM and an MIC (Acinetobacter baumannii [37]) of 0.5 µg/mL (≈ 0.879 µM). It also gave an MIC (Acinetobacter baumannii [38]) of 0.5 µg/mL (≈ 0.879 µM).
